This note sets out measurements from ChEMBL document CHEMBL4513216, “Probing the Open Global Health Chemical Diversity Library for Multistage-Active Starting Points for Next-Generation Antimalarials” (ACS Infect Dis, 2020).

The nature of this data set: Toxicity liver stage against HepG2, at 10uM. In kind it is cell-based. Set-up: test concentration 10 uM, cell line HepG2-A16-CD81EGFP. Conditions: human, HepG2-A16-CD81EGFP cells; read-out: INHIBITION
The procedure, abridged:
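Uninfected HepG2-A16-CD81EGFP cells, 3 × 10^3 per well, 1536-well, plated on prespotted compound at 10 μM final, parasite-free screening media added to match infected plates; puromycin 10 μM positive, DMSO 0.5% negative; run in parallel with 48 h PbLuc assay at 37 °C, 5% CO2; viability by CellTiter-Glo luminescence, normalized to controls.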
As to `Cc1cccc2c1nc1n2[C@@H](CNC2CCCCC2)COC1`, the cytotoxicity at 10 µM is -51.8%.

Consider `CC(C)(C)CN[C@@H]1CO[C@H](CNC(=O)C2CCCC2)[C@H]1O`, for which the cytotoxicity at 10 µM was -9.03%.

Turning to `COc1ccccc1CN1C[C@@H](F)[C@@H](OCc2nc3ncccc3[nH]2)C1`, the cytotoxicity at 10 µM is 6.96%.

As for `O=S(=O)(NC[C@H]1OC[C@@H](NCc2cccs2)[C@@H]1O)c1ccccc1`, the cytotoxicity at 10 µM worked out at 3.98%.

For the compound `CCOC(=O)[C@@H]1[C@@H](c2ccccc2)CN2CCN(C(C)=O)C[C@H]12`, the cytotoxicity at 10 µM is 9.28%.

With `CC(C)n1cc(C(=O)NC2CN3CCC2CC3)c2ccccc21` (configuration not stated), the cytotoxicity at 10 µM was -59.7%.

Take `Cc1nc(-n2nc(-c3cccs3)cc2N)[nH]c(=O)c1C`: the cytotoxicity at 10 µM was found to be 4.84%.

Turning to `c1csc(CN2CCC3(CC2)COCCN3CC2CC2)n1`, the cytotoxicity at 10 µM came to 5.53%.

On to `COc1ccc(OC)c(CN2CCCCCC2c2cccs2)c1` (configuration not stated), for which the cytotoxicity at 10 µM is -5%.

In the case of `Cc1cccc(NC(=O)Cn2ncc(SCC(N)=O)c(Cl)c2=O)c1C`, the cytotoxicity at 10 µM is -15.7%.

For the compound `CC(C)CN1CCC2(CCN(Cc3ccoc3)CC2)C1=O`, the cytotoxicity at 10 µM stood at 7.85%.

As for `Cc1c(-c2cc(C(F)(F)F)nc(N3CCC(N)CC3)n2)cnn1C`, the cytotoxicity at 10 µM is 6.14%.

For the compound `CCn1nc(C)c2nc(C(C)C)nc(NCCCn3cccn3)c21`, the cytotoxicity at 10 µM came to 8.71%.

With `CCOc1cc(C(=O)N2CCCC2)cc2occc12`, the cytotoxicity at 10 µM turned out to be 8.52%.

Consider `Cc1nn(CC(=O)N2CCN(Cc3cn(C)nc3C)CC2)cc1Br`, for which the cytotoxicity at 10 µM is -6.28%.

Take `Cc1cnc2[nH]c(C(F)(F)F)c(CN3CCCC(CO)C3)c2c1` (configuration not stated): the cytotoxicity at 10 µM was found to be 8.48%.

On to `CCC(=O)N1CCCC1c1nc(N(C)C)ncc1-c1ccc(Cl)cc1` (configuration not stated), for which the cytotoxicity at 10 µM is 5.82%.

As for `Cc1cc(O)nc(C2CN(CCO)CCO2)n1` (configuration not stated), the cytotoxicity at 10 µM was -27.8%.

In the case of `COc1cccc(CC(=O)N2CCCC2c2nc(C)c(C)c(O)n2)c1` (configuration not stated), the cytotoxicity at 10 µM was -36.9%.

In the case of `Cc1cc(-c2cnc(N3CCNC(=O)C3)nc2-c2ccncc2)on1`, the cytotoxicity at 10 µM was -25%.

In the case of `Cc1cccc(CC(=O)N2CCCC(c3n[nH]c4nccnc34)C2)c1` (configuration not stated), the cytotoxicity at 10 µM was -8.52%.

Regarding `O=C(C1CCCCC1)N1CCC2(COc3ncccc3S(=O)(=O)N2)C1` (configuration not stated), the cytotoxicity at 10 µM is 11.3%.

For `CC(=O)Nc1nccn1Cc1ccccc1Cl`, the cytotoxicity at 10 µM was -8.1%.

On to `CCN(Cc1cccc2c1OCCO2)C(=O)NC(C)(C)C`, for which the cytotoxicity at 10 µM is -20.9%.

As to `COCC1CCN(C(=O)c2cc(O)nc(CC(C)C)c2)CC1`, the cytotoxicity at 10 µM was -2.7%.

Take `Cc1nn(C)c(C)c1C1CCCN1Cc1nnc(C2CC2)n1C` (configuration not stated): the cytotoxicity at 10 µM worked out at 1.76%.

As to `COc1cc(NC(=O)NCc2nccn2C)ccc1Br`, the cytotoxicity at 10 µM is -9.11%.

Consider `O=C(Cc1cccnc1)N1CCCC(c2cc(C(F)(F)F)[nH]n2)C1` (configuration not stated), for which the cytotoxicity at 10 µM is -42.6%.

Consider `NC(=O)C(Cc1ccccc1)NS(=O)(=O)Cc1ccccc1F` (configuration not stated), for which the cytotoxicity at 10 µM is -13%.

Regarding `COc1ccc(C)c(NC(=O)NCc2ncnn2C)c1`, the cytotoxicity at 10 µM was -4.27%.

Take `COc1cc(C#N)ccc1OCC(=O)NS(=O)(=O)c1ccccc1`: the cytotoxicity at 10 µM is 0.165%.

As for `Fc1cc(CNCCn2cccn2)ccc1-n1cncn1`, the cytotoxicity at 10 µM is -11.1%.

Take `Cc1nccn1-c1ccc(C(C)NCc2cc[nH]n2)cc1` (configuration not stated): the cytotoxicity at 10 µM came to 5.33%.

On to `COc1cc(OC)cc(N2CCC(NC(=O)c3ccc[nH]3)CC2)c1`, for which the cytotoxicity at 10 µM is -4.83%.

With `Cn1ccc(C(=O)N2CCOC(c3ccccc3)C2)cc1=O` (configuration not stated), the cytotoxicity at 10 µM was -0.944%.

`COC(=O)CN(CC1CCOC1)C1CC1` (configuration not stated): the cytotoxicity at 10 µM is -24.3%.

`CCCn1cc(NC(=O)c2ccncc2)ccc1=O`: the cytotoxicity at 10 µM was -8.44%.

As for `N#Cc1ccc(CNC2CCN(CCc3ccncc3)CC2)cc1`, the cytotoxicity at 10 µM is -5.03%.

For the compound `CCC1CCCCN1CCNC(=O)N1CCN(Cc2ccon2)CC1` (configuration not stated), the cytotoxicity at 10 µM was -2.01%.

In the case of `O=C(C1CCCc2[nH]ncc21)N1CCCC2(C1)OCCO2` (configuration not stated), the cytotoxicity at 10 µM is -1.26%.

For the compound `CC(=O)N1CCCN(C(=O)c2cnc(OC(C)C)c(Cl)c2)CC1`, the cytotoxicity at 10 µM came out at 6.02%.

Turning to `N#Cc1cccc(C(=O)NS(=O)(=O)c2ccc(C#N)c(Cl)c2)c1`, the cytotoxicity at 10 µM is -3.54%.

In the case of `CC(C)c1nc2n(n1)CC(NCC(=O)NCCC1=CCCCC1)CC2` (configuration not stated), the cytotoxicity at 10 µM was -4.76%.

As for `CC(c1ccccc1)N(C)C(=O)CN1CCCc2cccc(F)c21` (configuration not stated), the cytotoxicity at 10 µM is 22.5%.

With `CC(=O)c1ccc(S(=O)(=O)N2CCCC2CN2CCCC2)cc1` (configuration not stated), the cytotoxicity at 10 µM is -1.35%.

For the compound `Cc1cc(N2CCc3cncnc3C2)n2nc(C(F)(F)F)nc2n1`, the cytotoxicity at 10 µM came out at 6.25%.

Turning to `c1ccc(C(NCc2nnc(-c3ccco3)o2)C2CCC2)cc1` (configuration not stated), the cytotoxicity at 10 µM is -48.7%.

Regarding `O=C1C(N2CCOCC2)CCCN1Cc1cccc(C(F)(F)F)c1` (configuration not stated), the cytotoxicity at 10 µM was 0.174%.

On to `Cc1noc(-c2cccnc2N(C)Cc2cc(C)on2)n1`, for which the cytotoxicity at 10 µM was -5.1%.

For `Cc1nnc(SCCC(=O)N(C)Cc2ccc(F)cc2Cl)[nH]1`, the cytotoxicity at 10 µM turned out to be 11.4%.

As for `CCN1CCN(C(=O)NC(C)c2noc(-c3ccccc3)n2)CC1` (configuration not stated), the cytotoxicity at 10 µM is -15.5%.

Regarding `CC1CCCCN1CCNC(=O)NCc1ccc(C#N)cc1F` (configuration not stated), the cytotoxicity at 10 µM came out at 0.616%.

As to `N#CCSCCCN1CCN(C(=O)C2CCCC2)CC1`, the cytotoxicity at 10 µM came out at 5.34%.

As for `C[C@@H]1CN(C(=O)c2cccc(F)c2)C[C@]12CCN(c1ccsc1)C2=O`, the cytotoxicity at 10 µM was -80%.

On to `O=C(c1ccncn1)N1CCC[C@]2(C[C@H](OCC3CC3)CO2)C1`, for which the cytotoxicity at 10 µM was -81.9%.

Regarding `Cc1cc(CN2CC[C@H]3C[C@@H](C)O[C@@H]3C2)no1`, the cytotoxicity at 10 µM is -75.5%.

Take `c1cncc(OC2CCN(CCn3cc4ccccc4n3)CC2)c1`: the cytotoxicity at 10 µM is 1.48%.

As to `Cc1ncsc1CCN(C)C1CCN(c2ncnc3[nH]cnc23)CC1`, the cytotoxicity at 10 µM is -39%.

In the case of `COc1ccc(OC)c2c(C)cc(N(C)CCCO)nc12`, the cytotoxicity at 10 µM is 7.17%.

With `CC(=O)N1C[C@H](NC(=O)c2csc(C(C)C)c2)[C@@H](C(C)C)C1`, the cytotoxicity at 10 µM was -18.2%.

As to `CCc1ccc2nc(NCC(O)CO)cc(C)c2c1` (configuration not stated), the cytotoxicity at 10 µM is -15.4%.

For the compound `CN(Cc1ccoc1)C(=O)Cn1ncc(N(C)C)cc1=O`, the cytotoxicity at 10 µM amounted to 7.68%.

For `COc1cc(-c2cccc3c2OC(CN)C3)ccc1O` (configuration not stated), the cytotoxicity at 10 µM is -51.9%.

Consider `CN1CC(c2ccccc2)CC12CCN(C(=O)c1cccnc1)CC2` (configuration not stated), for which the cytotoxicity at 10 µM amounted to 10.2%.

On to `Clc1cccc2c1CCN(Cc1nc(CC3CC3)no1)C2`, for which the cytotoxicity at 10 µM worked out at 0.873%.

As to `CN(CCc1cnn(C)c1)C(=O)CN1C(=O)OC[C@@H]1c1ccccc1`, the cytotoxicity at 10 µM was -41.7%.

Take `CCC(CO)N(Cc1ccsc1)CC1CC1` (configuration not stated): the cytotoxicity at 10 µM turned out to be 11.5%.

Consider `Cc1ccc(CN2CCN(C3CSCCSC3)CC2CCO)o1` (configuration not stated), for which the cytotoxicity at 10 µM was -8.51%.

`CCN(Cc1cccc2c1OCO2)CC1CCCO1` (configuration not stated): the cytotoxicity at 10 µM was 3.18%.

Regarding `CNC(=O)Cc1ccc(-n2ccnc2-c2ccc(C(=O)O)s2)cc1`, the cytotoxicity at 10 µM was -1.53%.

`O=C(O)c1cccnc1CN1CCCC1CCc1ccccc1` (configuration not stated): the cytotoxicity at 10 µM turned out to be 10.9%.

As to `CCCc1nc(CNc2nc(C)nc3oc(C)nc23)cs1`, the cytotoxicity at 10 µM was -39.6%.

In the case of `OCCc1ccccc1-n1ccnc1-c1cn(C2CCNCC2)nn1`, the cytotoxicity at 10 µM is 2.39%.

`Cc1n[nH]c(C)c1CCc1nc(C2CC2)n[nH]1`: the cytotoxicity at 10 µM was -12%.

In the case of `CCCN1CCN(C(=O)c2cncnc2C)[C@H]2CS(=O)(=O)C[C@H]21`, the cytotoxicity at 10 µM came to 0.145%.

Take `O=C(Nc1ccccc1C(=O)NCCCN1CCOCC1)c1ccco1`: the cytotoxicity at 10 µM came to 8.17%.

`Cc1oc(C(C)C)cc1C(=O)N1CCN(c2cnn(C)c(=O)c2)CC1`: the cytotoxicity at 10 µM is 1.27%.

Consider `N#Cc1ccc(C(=O)N2CCC(c3ncc[nH]3)CC2)cn1`, for which the cytotoxicity at 10 µM was -3.27%.

With `CCC(=O)NCCc1cc(N2CCN(C(C)=O)CC2)nc(C2CC2)n1`, the cytotoxicity at 10 µM is -0.439%.

Regarding `CN(C)c1ncc(CN2CCC(c3nnsc3S(C)(=O)=O)CC2)cn1`, the cytotoxicity at 10 µM is 4.12%.

On to `CNc1cc2c(nn1)CCN(C(=O)c1cccc3c1OCCO3)C2`, for which the cytotoxicity at 10 µM was -5.13%.

Regarding `Cc1cc(C)c(CNC(=O)N(C)Cc2ccc3c(c2)OCO3)c(=O)[nH]1`, the cytotoxicity at 10 µM was -5.53%.

As to `Cc1cc(C)n(CC2CN(CCOc3ccc(C#N)cc3)CCO2)n1` (configuration not stated), the cytotoxicity at 10 µM is -6.31%.

For `CCc1nnc2n1CCN(C(=O)CN(C)C1CC1)C2`, the cytotoxicity at 10 µM is -1.28%.

Turning to `COc1ccc(C(CNC(=O)c2c(C)noc2C)N(C)C)cc1` (configuration not stated), the cytotoxicity at 10 µM is -13.1%.

For the compound `Cc1nc(CN(C)C2CCN(CCC(=O)N3CCOCC3)C2)no1` (configuration not stated), the cytotoxicity at 10 µM was -0.945%.

Turning to `Cc1nn(C)c(N2CCOCC2)c1CNCc1ccc(N(C)C)nc1`, the cytotoxicity at 10 µM is -14.4%.

For `c1ccc(-c2cnc(CNC3CCCN(c4cccnn4)C3)o2)cc1` (configuration not stated), the cytotoxicity at 10 µM is 0.993%.

Turning to `Brc1cccnc1OC1CCNCC1`, the cytotoxicity at 10 µM is -10.3%.

`O=C(N1CCCC1)C1(Cc2ccc(-c3cccs3)cc2)CCNC1` (configuration not stated): the cytotoxicity at 10 µM was -1.75%.

Consider `c1cncc(CN2CCO[C@@H]3CN(Cc4ccoc4)CC[C@@H]3C2)c1`, for which the cytotoxicity at 10 µM is -70.9%.

As for `CC(C)Oc1ncnc2c1CCN(Cc1ccco1)CC2`, the cytotoxicity at 10 µM turned out to be 8.49%.

Turning to `CN(CCc1ccccn1)C(=O)c1cccs1`, the cytotoxicity at 10 µM turned out to be 3.45%.

With `O=C(c1ccccc1)N1CCCn2c(CN3CCCCC3)nnc2C1`, the cytotoxicity at 10 µM was -65.5%.

Regarding `O=C([C@H]1C[C@@H]2CCN(C3CCOCC3)C[C@H]2O1)N1CCCC1`, the cytotoxicity at 10 µM stood at 7.31%.

`CN1CCN(C=C2N=C(c3cc(-c4ccc(F)cc4)n[nH]3)ON2)CC1`: the cytotoxicity at 10 µM was -2.08%.

Consider `CCn1[nH]c(C)c2c(C(F)(F)C(F)(F)F)cc(=O)nc1-2`, for which the cytotoxicity at 10 µM is -9.29%.
